Source: ChEMBL document CHEMBL1126595, “Studies directed toward the design of orally active renin inhibitors. 2. Development of the efficacious, bioavailable renin inhibitor (2S)-2-benzyl-3- [[(1-methylpiperazin-4-yl)sulfonyl]propionyl]-3-thiazol-4-yl-L-alanine amide of (2S,3R,4S)-2-amino-1-cyclohexyl-3,4-dihydroxy-6-methylheptane …” (J Med Chem, 1993)
Values after ≈ are worked out from the molar mass of the structure shown.

Experiments:
[1] = Bioavailability in the systemic circulation after 10 minutes was determined after intraduodenal dose of 10 mg/kg in rat by HPLC method; assay type: ADME, organism-based; settings: plasma (systemic circulation), read-out: Plasma level
Procedure, shortened: (§1)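 Screening model in anesthetized rats given 10 mg/kg intraduodenally. Formulation was ethanol stock with 110 mol % HCl, diluted with aqueous hydroxypropyl methylcellulose to 25% ethanol. Systemic and portal blood drawn at 10 and 30 min in the same animals. Drug level (ng/mL) measured by HPLC or renin inhibition assay. Mean ± SEM, n = 3 unless noted.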

[2] = Partition coefficient in octanol/water phase at pH 7.4; assay type: physicochemical
Procedure, shortened: (§2)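 log P measured by octanol/water partition at pH 7.4.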

Renin [3] = biological target: T1, Renin (Homo sapiens, UniProt P00797); assay: Inhibitory concentration against human plasma renin at pH 7.4; assay type: cell-free
T1 sequence (P00797 whole entry): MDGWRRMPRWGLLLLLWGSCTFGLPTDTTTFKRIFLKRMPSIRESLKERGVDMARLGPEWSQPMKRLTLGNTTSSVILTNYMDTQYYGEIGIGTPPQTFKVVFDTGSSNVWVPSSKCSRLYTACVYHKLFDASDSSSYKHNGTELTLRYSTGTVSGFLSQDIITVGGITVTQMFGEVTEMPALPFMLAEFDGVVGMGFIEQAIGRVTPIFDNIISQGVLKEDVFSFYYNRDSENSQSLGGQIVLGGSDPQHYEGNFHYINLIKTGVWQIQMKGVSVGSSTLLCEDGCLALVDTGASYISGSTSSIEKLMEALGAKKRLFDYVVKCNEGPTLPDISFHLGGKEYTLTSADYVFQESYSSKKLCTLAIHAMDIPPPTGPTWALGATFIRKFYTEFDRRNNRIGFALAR

[4] = Bioavailability in the portal circulation after 30 minutes was determined after intraduodenal dose of 10 mg/kg in rat by HPLC method; assay type: ADME, organism-based; settings: plasma (portal circulation), read-out: Plasma level; procedure, shortened: as §1
[5] = Bioavailability in the systemic circulation after 30 minutes was determined after intraduodenal dose of 10 mg/kg in rat by HPLC method; assay type: ADME, organism-based; settings: plasma (systemic circulation), read-out: Plasma level; procedure, shortened: as §1
[6] = Bioavailability in the portal circulation after 10 minutes was determined after intraduodenal dose of 10 mg/kg in rat by HPLC method; assay type: ADME, organism-based; settings: plasma (portal circulation), read-out: Plasma level; procedure, shortened: as §1
[7] = Partition coefficient in the octanol/water phase at pH 7.4; assay type: physicochemical; procedure, shortened: as §2
[8] = Peak concentration was determined in systemic circulation after intraduodenal dose of 10 mg/kg in monkey; assay type: ADME, organism-based; set-up: dose 10 mg/kg, route intraduodenal; settings: simiiformes, in vivo, read-out: Activity
Procedure, shortened: (§3)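 Anesthetized, salt-depleted cynomolgus monkeys dosed intraduodenally at 10 mg/kg in HCl salt/ethanol–hydroxypropyl methylcellulose vehicle (25% ethanol). Systemic and portal plasma drug levels measured by renin inhibition assay. AUC in ng h/mL. Bioavailability compared against an iv dose of 0.3 mg/kg or 1.0 mg/kg, the latter taken from earlier work. Mean ± SEM.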

[9] = Integrated area under the plasma drug level-time curve was determined in portal circulation after intraduodenal dose of 10 mg/kg in monkey; assay type: ADME, organism-based; set-up: dose 10 mg/kg, route intraduodenal; settings: simiiformes; procedure, shortened: as §3
[10] = Peak concentration was determined in portal circulation after intraduodenal dose of 10 mg/kg in monkey; assay type: ADME, organism-based; set-up: dose 10 mg/kg, route intraduodenal; settings: simiiformes, in vivo, read-out: Activity; procedure, shortened: as §3
[11] = Bioavailability was determined after intraduodenal dose of 10 mg/kg in monkey (compared to 0.3 mg/kg intravenous dose); assay type: ADME, organism-based; settings: simiiformes, in vivo, read-out: Bioavailabiility; procedure, shortened: as §3
[12] = Integrated area under the plasma drug level-time curve was determined in systemic circulation after intraduodenal dose of 10 mg/kg in monkey; assay type: ADME, organism-based; set-up: dose 10 mg/kg, route intraduodenal; settings: simiiformes; procedure, shortened: as §3
[13] = Hypotension peak is percentage change from predose baseline pressure observed after intraduodenal dose of 10 mg/kg in monkey; assay type: ADME, organism-based; set-up: dose 10 mg/kg, route intraduodenal; settings: simiiformes, in vivo, other
Procedure, shortened: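 Anesthetized, salt-depleted cynomolgus monkeys given 10 mg/kg intraduodenally. Mean arterial pressure followed for up to 5 h. Peak fall expressed as % change from predose baseline. Difference from baseline significant if P < 0.05. Mean ± SEM.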

[14] = Bioavailability in the systemic circulation after 30 minutes was determined after intraduodenal dose of 10 mg/kg in rat by renin inhibition assay; assay type: ADME, organism-based; settings: plasma (systemic circulation), read-out: Plasma level; procedure, shortened: as §1
Renin [15] = biological target: T2, Renin (Rattus norvegicus, UniProt P08424); assay: In vitro inhibitory concentration against rat plasma renin at pH 7.4; assay type: cell-free
T2 sequence (P08424 whole entry): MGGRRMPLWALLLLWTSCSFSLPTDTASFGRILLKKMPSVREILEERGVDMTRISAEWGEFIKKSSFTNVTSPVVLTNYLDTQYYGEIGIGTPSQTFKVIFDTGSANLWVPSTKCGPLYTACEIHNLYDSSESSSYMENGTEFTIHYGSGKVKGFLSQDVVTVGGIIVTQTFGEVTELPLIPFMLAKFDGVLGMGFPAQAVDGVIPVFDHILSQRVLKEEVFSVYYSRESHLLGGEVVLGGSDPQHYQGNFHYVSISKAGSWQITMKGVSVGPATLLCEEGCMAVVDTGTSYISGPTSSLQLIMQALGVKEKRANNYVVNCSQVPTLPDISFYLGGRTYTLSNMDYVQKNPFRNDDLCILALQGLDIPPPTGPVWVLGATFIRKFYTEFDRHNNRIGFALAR

[16] = Bioavailability was determined after intraduodenal dose of 10 mg/kg in ferret, determined by renin inhibition assay; assay type: ADME, organism-based, Mustela putorius furo; settings: in vivo, read-out: Bioavailabiility
Procedure, shortened: (§4)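 Intraduodenal 10 mg/kg to anesthetized rats or ferrets. Compound dissolved in ethanol with 110 mol % HCl, then diluted in aqueous hydroxypropyl methylcellulose to 25% ethanol (10 mg/mL). Plasma sampled id rat 15, 30, 60, 120 min; id ferret 5, 15, 30, 60, 120, 180 min. Drug measured by renin inhibition assay or HPLC. AUC in ng h/mL. Bioavailability is relative to iv 1.0 mg/kg (rat) or 0.3 mg/kg (ferret).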

[17] = Bioavailability in the portal circulation after 30 minutes was determined after intraduodenal dose of 10 mg/kg in rat by renin inhibition assay; assay type: ADME, organism-based; settings: plasma (portal circulation), read-out: Plasma level; procedure, shortened: as §1
[18] = Peak concentration was determined in systemic circulation after intraduodenal dose of 10 mg/kg in rat, determined by renin inhibition assay; assay type: ADME, organism-based; set-up: dose 10 mg/kg, route intraduodenal; settings: in vivo, read-out: Activity; procedure, shortened: as §4
[19] = Integrated area under the plasma drug level-time curve was determined in systemic circulation after intraduodenal dose of 10 mg/kg in ferret, determined by renin inhibition assay; assay type: ADME, organism-based, Mustela putorius furo; set-up: dose 10 mg/kg, route intraduodenal; procedure, shortened: as §4
[20] = Solubility at pH 7.4; assay type: physicochemical; settings: buffer
Renin [21] = biological target: T1, Renin; assay: In vitro inhibitory concentration against human plasma renin at pH 7.4; assay type: cell-free
[22] = Integrated area under the plasma drug level-time curve was determined in systemic circulation after intraduodenal dose of 10 mg/kg in rat, determined by renin inhibition assay; assay type: ADME, organism-based; set-up: dose 10 mg/kg, route intraduodenal; procedure, shortened: as §4
[23] = Bioavailability was determined after intraduodenal dose of 10 mg/kg in monkey (compared to 0.3 mg/kg intravenous dose), determined by renin inhibition assay; assay type: ADME, organism-based; settings: simiiformes, in vivo, read-out: Bioavailabiility; procedure, shortened: as §3
[24] = Bioavailability was determined after intraduodenal dose of 10 mg/kg in rat, determined by renin inhibition assay; assay type: ADME, organism-based; settings: in vivo, read-out: Bioavailabiility; procedure, shortened: as §4
[25] = Integrated area under the plasma drug level-time curve was determined in systemic circulation after intraduodenal dose of 10 mg/kg in monkey determined by renin inhibition assay; assay type: ADME, organism-based; set-up: dose 10 mg/kg, route intraduodenal; settings: simiiformes; procedure, shortened: as §3
[26] = Bioavailability in the systemic circulation after 10 minutes was determined after intraduodenal dose of 10 mg/kg in rat by renin inhibition assay; assay type: ADME, organism-based; settings: plasma (systemic circulation), read-out: Plasma level; procedure, shortened: as §1
[27] = biological target: Renin (Canis lupus familiaris); assay: In vitro inhibitory concentration against dog plasma renin at pH 7.4
[28] = Peak concentration was determined in systemic circulation after intraduodenal dose of 10 mg/kg in monkey, determined by renin inhibition assay; assay type: ADME, organism-based; set-up: dose 10 mg/kg, route intraduodenal; settings: simiiformes, in vivo, read-out: Activity; procedure, shortened: as §3
[29] = In vitro inhibitory concentration against monkey plasma renin at pH 7.4
[30] = Bioavailability in the portal circulation after 10 minutes was determined after intraduodenal dose of 10 mg/kg in rat by renin inhibition assay; assay type: ADME, organism-based; settings: plasma (portal circulation), read-out: Plasma level; procedure, shortened: as §1
[31] = Peak concentration was determined in systemic circulation after intraduodenal dose of 10 mg/kg in ferret, determined by renin inhibition assay; assay type: ADME, organism-based, Mustela putorius furo; set-up: dose 10 mg/kg, route intraduodenal; settings: in vivo, read-out: Activity; procedure, shortened: as §4

## CC(C)C[C@H](O)[C@H](O)[C@H](CC1CCCCC1)NC(=O)[C@H](Cc1cscn1)NC(=O)[C@@H](CC(=O)N(C)CCCN(C)C)Cc1ccccc1
[1]
  concentration at 10 min: 93 ng/mL
[2]
  logD: 2.83
Renin [3]
  IC50: 8.1 nM
[4]
  concentration at 0.5 h: 270 ng/mL
[5]
  concentration at 0.5 h: 47 ng/mL
[6]
  concentration at 10 min: 580 ng/mL

## CC(C)C[C@H](O)[C@H](O)[C@H](CC1CCCCC1)NC(=O)[C@H](Cc1cscn1)NC(=O)[C@H](Cc1ccccc1)CS(=O)(=O)C1CCN(C)CC1
[7]
  logD: 3.61
[8]
  Cmax: 72 ng/mL
[9]
  AUC: 530 ng·h/mL
[10]
  Cmax: 550 ng/mL
Renin [3]
  IC50: 4 nM
[11]
  bioavailability: 1.8%
[12]
  AUC: 110 ng·h/mL
[13]
  Change: 23%

## CC(C)C[C@H](O)[C@H](O)[C@H](CC1CCCCC1)NC(=O)[C@H](Cc1cscn1)NC(=O)[C@@H](CC(=O)N(C)CCc1ccccn1)Cc1ccccc1
[14]
  concentration at 0.5 h: 230 ng/mL
[7]
  logD: 4.22
Renin [15]
  IC50: > 10000 nM
[16]
  bioavailability: 68%
[17]
  concentration at 0.5 h: 560 ng/mL
[18]
  Cmax: 980 ng/mL
[19]
  AUC: 1100 ng·h/mL
[20]
  solubility: 13 µg/mL (≈ 18.4 µM)
Renin [21]
  IC50: 2.6 nM
[22]
  AUC: 1300 ng·h/mL
[23]
  bioavailability: 3.1%
[9]
  AUC: 3400 ng·h/mL
[24]
  bioavailability: 27%
[10]
  Cmax: 1200 ng/mL
[25]
  AUC: 260 ng·h/mL
[26]
  concentration at 10 min: 220 ng/mL
[27]
  IC50: 33 nM
[28]
  Cmax: 70 ng/mL
[29]
  IC50: 0.76 nM
[30]
  concentration at 10 min: 550 ng/mL
[13]
  Change: 28%
[31]
  Cmax: 510 ng/mL
